Reference: ChEMBL document CHEMBL2385076, “Discovery of 2-((1H-benzo[d]imidazol-1-yl)methyl)-4H-pyrido[1,2-a]pyrimidin-4-ones as novel PKM2 activators” (Bioorg Med Chem Lett, 2013)
In brackets after ≈: the same amount, converted by molar mass. Activity calls are given as the source filed them. The rule behind the calls is not given here.

Tests used:
[1] = target: Sodium-dependent serotonin transporter (Homo sapiens) (UniProt P31645); assay: Binding affinity to human 5-HT transporter by radioligand binding assay
Procedure, shortened: (§1)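 CEREP panel binding measured by displacement of an antagonist radioligand.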

[2] = species: Homo sapiens; assay: Binding affinity to sodium channel site 2 (unknown origin) by radioligand binding assay; procedure, shortened: as §1
[3] = target: Muscarinic acetylcholine receptor M1 (Homo sapiens) (UniProt P11229); assay: Binding affinity to human muscarinic M1 receptor by radioligand binding assay; procedure, shortened: as §1
[4] = target: Mu-type opioid receptor (Homo sapiens) (UniProt P35372); assay: Binding affinity to human mu opioid receptor by radioligand binding assay
Procedure, shortened: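 CEREP panel binding measured by displacement of an agonist radioligand.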

[5] = target: Adrenergic receptor alpha-1 (Homo sapiens) (UniProt P35348+P25100+P35368); assay: Binding affinity to alpha-1 adrenergic receptor (unknown origin) by radioligand binding assay
[6] = target: Serine/threonine-protein kinase mTOR (Homo sapiens) (UniProt P42345); assay: Inhibition of mTOR (unknown origin)
[7] = target: Angiopoietin-1 receptor (Homo sapiens) (UniProt Q02763); assay: Inhibition of Tie2 (unknown origin)
[8] = target: Proto-oncogene tyrosine-protein kinase Src (Homo sapiens) (UniProt P12931); assay: Inhibition of SRC (unknown origin)
[9] = target: Protein kinase C beta type (Homo sapiens) (UniProt P05771); assay: Inhibition of PRKCB2 (unknown origin)
[10] = target: Serine/threonine-protein kinase MARK1 (Homo sapiens) (UniProt Q9P0L2); assay: Inhibition of MARK1 (unknown origin)
[11] = target: Mitogen-activated protein kinase kinase kinase kinase 4 (Homo sapiens) (UniProt O95819); assay: Inhibition of MAP4K4 (unknown origin)
[12] = target: Mitogen-activated protein kinase 1 (Homo sapiens) (UniProt P28482); assay: Inhibition of MAPK1 (unknown origin)
[13] = target: Tyrosine-protein kinase Lck (Homo sapiens) (UniProt P06239); assay: Inhibition of LCK (unknown origin)
[14] = target: Tyrosine-protein kinase JAK3 (Homo sapiens) (UniProt P52333); assay: Inhibition of JAK3 (unknown origin)
[15] = target: Vascular endothelial growth factor receptor 2 (Homo sapiens) (UniProt P35968); assay: Inhibition of KDR (unknown origin)
[16] = target: Ephrin type-A receptor 2 (Homo sapiens) (UniProt P29317); assay: Inhibition of EPHA2 (unknown origin)
[17] = target: Epidermal growth factor receptor (Homo sapiens) (UniProt P00533); assay: Inhibition of EGFR (unknown origin)
[18] = target: Serine/threonine-protein kinase Chk2 (Homo sapiens) (UniProt O96017); assay: Inhibition of CHEK2 (unknown origin)
[19] = target: RAC-alpha serine/threonine-protein kinase (Homo sapiens) (UniProt P31749); assay: Inhibition of AKT1 (unknown origin)
[20] = Kinetic solubility of the compound at pH 7.4; type: physicochemical; settings: buffer, read-out: Kinetic_solubility
[21] = Passive permeability from apical to basolateral side of dog RRCK cells; type: ADME, cell-based, Canis lupus familiaris, MDCKII-LE; settings: MDCK, read-out: permeability
[22] = Intrinsic clearance in human liver microsomes; type: ADME, Microsome; settings: read-out: CLH
[23] = target: T1, Pyruvate kinase PKM (Homo sapiens, UniProt P14618); assay: Activation of human PKM2 assessed as production of ATP at infinite concentration after 10 mins by lactate dehydrogenase-coupled enzyme assay relative to FBP
Procedure, shortened: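 Coupled to lactate dehydrogenase, NADH loss read as the drop in absorbance at 340 nm. Reaction: 2nM human PKM2 (cleaved N-term his, 1-531), 2 mM PEP, 0.35 mM NADH, 4 units/mL LDH in 50 mM Tris pH 7.5 with KCl and 5 mM MgCl2. Compound preincubated 10 minutes at 32 °C, then 0.5mM ADP starts the reaction. Duplicates; 10-point curves; asymptote max = % activation at infinite concentration.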

[24] = system: HT-29; assay: Antiproliferative activity against human HT-29 cells at 10 uM after 5 days; type: functional; settings: HT-29, 120 h
Procedure, shortened: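 Cells plated in Optimem-GlutaMax medium and cultured overnight before exposure to 10 µM compound. Viability measured with CytoTox-Glo after 5 days of treatment.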

[25] = target: T1, Pyruvate kinase PKM; assay: Activation of PKM2 in human Snu182 cells assessed as extracellular acidification rate at 10 uM after 18 hrs; type: cell-based
Procedure, shortened: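 Snu182 cells seeded at 12k/well in RPMI with 10% FBS and 2 mM glutamine, cultured overnight, then given 10 µM compound for 18 h at 37°C, 5% CO2. Medium switched to XF DMEM with 5 mM glucose plus 10 µM compound; OCR and ECAR measured on a Seahorse XF96 analyzer.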

[26] = species: Rattus norvegicus; assay: Binding affinity to central-type benzodiazepine receptor in rat cerebral cortex; type: tissue-based
[27] = target: 3-phosphoinositide-dependent protein kinase 1 (Homo sapiens) (UniProt O15530); assay: Inhibition of PDK1 (unknown origin)
[28] = system: HuH-1 (human); assay: Antiproliferative activity against human HuH1 cells at 10 uM after 5 days

T1 sequence (P14618 2-531 limits assumed): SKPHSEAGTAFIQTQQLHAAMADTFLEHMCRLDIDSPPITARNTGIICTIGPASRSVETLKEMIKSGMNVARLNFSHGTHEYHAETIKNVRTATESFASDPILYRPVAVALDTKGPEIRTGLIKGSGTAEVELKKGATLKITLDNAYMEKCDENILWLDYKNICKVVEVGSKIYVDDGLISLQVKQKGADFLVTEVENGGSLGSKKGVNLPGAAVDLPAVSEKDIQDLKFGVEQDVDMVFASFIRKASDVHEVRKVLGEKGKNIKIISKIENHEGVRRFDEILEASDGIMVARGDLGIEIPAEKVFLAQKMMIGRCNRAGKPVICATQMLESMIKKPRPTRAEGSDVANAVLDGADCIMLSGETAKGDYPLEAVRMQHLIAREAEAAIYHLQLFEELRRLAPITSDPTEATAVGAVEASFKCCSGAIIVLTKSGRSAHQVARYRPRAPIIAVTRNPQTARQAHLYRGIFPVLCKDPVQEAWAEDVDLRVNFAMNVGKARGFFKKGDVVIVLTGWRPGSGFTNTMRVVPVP
3-phosphoinositide-dependent protein kinase 1 (Homo sapiens), sequence (O15530 whole entry, looked up): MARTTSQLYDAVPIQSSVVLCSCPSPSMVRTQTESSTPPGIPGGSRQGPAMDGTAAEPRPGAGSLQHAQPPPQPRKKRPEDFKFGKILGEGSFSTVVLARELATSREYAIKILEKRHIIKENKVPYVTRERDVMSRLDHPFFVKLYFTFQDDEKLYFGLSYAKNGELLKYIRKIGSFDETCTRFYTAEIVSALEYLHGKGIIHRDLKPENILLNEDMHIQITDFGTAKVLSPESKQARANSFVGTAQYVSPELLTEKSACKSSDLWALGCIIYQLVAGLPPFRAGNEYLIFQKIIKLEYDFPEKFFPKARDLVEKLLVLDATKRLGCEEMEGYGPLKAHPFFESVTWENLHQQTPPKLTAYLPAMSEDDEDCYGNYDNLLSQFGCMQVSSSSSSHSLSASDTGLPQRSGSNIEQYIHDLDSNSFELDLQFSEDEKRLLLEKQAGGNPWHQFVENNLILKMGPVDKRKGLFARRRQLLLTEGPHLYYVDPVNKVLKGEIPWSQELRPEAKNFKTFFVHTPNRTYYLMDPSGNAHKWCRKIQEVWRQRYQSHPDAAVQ
Muscarinic acetylcholine receptor M1 (Homo sapiens), sequence (P11229 whole entry): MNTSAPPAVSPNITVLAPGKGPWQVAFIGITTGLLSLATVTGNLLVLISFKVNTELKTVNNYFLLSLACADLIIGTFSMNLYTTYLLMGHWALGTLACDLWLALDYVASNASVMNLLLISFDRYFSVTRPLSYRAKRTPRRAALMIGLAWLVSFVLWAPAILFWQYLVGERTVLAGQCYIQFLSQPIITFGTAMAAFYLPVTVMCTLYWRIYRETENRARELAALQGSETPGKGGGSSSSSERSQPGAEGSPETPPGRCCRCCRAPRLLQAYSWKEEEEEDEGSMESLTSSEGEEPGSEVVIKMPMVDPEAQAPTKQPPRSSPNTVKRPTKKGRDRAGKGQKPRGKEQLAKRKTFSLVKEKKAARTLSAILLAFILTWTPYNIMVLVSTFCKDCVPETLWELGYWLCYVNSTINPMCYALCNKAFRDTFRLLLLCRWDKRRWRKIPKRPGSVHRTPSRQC
Tyrosine-protein kinase JAK3 (Homo sapiens), sequence (P52333 whole entry): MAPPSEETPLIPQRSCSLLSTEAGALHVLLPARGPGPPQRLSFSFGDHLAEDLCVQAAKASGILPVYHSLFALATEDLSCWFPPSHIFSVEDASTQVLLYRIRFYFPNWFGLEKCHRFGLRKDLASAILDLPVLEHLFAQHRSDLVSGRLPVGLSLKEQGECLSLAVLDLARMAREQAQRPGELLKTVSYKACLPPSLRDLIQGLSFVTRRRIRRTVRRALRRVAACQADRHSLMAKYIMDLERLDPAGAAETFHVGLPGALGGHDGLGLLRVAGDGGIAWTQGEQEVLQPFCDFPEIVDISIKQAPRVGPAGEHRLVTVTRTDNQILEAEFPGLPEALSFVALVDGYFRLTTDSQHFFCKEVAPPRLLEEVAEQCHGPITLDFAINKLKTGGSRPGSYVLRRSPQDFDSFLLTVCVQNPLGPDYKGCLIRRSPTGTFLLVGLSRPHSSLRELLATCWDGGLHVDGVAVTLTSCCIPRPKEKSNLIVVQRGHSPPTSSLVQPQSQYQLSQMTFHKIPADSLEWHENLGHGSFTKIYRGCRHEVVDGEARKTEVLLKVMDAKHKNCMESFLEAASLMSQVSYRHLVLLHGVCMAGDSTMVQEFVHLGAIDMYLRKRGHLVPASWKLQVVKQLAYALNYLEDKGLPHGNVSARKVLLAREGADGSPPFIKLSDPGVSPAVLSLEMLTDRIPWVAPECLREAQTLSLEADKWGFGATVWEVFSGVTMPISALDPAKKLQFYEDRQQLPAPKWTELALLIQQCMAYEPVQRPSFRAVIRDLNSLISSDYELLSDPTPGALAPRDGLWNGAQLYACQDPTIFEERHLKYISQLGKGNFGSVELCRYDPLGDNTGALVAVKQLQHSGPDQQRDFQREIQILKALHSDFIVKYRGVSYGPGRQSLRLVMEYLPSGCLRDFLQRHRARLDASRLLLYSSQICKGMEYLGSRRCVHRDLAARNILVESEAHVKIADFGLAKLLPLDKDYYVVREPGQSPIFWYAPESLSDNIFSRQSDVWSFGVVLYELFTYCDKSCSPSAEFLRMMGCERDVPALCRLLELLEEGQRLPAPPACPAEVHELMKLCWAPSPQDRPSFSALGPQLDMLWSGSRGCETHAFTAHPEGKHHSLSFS
Angiopoietin-1 receptor (Homo sapiens), sequence (Q02763 whole entry): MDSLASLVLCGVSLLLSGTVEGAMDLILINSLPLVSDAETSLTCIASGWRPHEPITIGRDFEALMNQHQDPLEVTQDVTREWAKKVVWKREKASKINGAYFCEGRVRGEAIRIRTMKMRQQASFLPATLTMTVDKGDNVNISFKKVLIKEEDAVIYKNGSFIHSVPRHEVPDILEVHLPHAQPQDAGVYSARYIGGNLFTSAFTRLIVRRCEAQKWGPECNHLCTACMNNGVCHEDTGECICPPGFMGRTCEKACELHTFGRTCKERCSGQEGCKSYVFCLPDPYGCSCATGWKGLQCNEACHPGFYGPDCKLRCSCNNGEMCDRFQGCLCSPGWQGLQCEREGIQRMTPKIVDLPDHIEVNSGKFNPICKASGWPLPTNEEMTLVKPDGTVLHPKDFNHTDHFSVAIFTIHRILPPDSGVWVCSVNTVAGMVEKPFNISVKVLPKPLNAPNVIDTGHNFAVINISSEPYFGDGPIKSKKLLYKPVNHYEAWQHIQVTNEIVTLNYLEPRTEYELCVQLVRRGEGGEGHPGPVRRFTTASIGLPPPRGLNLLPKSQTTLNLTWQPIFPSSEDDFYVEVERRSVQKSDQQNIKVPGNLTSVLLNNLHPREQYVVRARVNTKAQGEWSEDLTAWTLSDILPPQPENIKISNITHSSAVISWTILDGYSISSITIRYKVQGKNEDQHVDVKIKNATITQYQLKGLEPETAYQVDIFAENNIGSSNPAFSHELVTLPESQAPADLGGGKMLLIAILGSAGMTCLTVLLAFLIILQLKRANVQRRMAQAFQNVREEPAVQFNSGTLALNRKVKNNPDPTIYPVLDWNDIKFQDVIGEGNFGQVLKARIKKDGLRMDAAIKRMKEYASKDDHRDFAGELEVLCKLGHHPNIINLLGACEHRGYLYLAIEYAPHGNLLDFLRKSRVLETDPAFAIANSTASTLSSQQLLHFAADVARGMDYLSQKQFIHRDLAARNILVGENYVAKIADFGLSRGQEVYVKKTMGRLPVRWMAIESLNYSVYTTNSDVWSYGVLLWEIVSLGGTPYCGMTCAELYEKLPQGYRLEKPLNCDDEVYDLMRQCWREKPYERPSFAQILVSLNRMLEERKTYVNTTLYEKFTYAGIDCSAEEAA
Epidermal growth factor receptor (Homo sapiens), sequence (P00533 whole entry): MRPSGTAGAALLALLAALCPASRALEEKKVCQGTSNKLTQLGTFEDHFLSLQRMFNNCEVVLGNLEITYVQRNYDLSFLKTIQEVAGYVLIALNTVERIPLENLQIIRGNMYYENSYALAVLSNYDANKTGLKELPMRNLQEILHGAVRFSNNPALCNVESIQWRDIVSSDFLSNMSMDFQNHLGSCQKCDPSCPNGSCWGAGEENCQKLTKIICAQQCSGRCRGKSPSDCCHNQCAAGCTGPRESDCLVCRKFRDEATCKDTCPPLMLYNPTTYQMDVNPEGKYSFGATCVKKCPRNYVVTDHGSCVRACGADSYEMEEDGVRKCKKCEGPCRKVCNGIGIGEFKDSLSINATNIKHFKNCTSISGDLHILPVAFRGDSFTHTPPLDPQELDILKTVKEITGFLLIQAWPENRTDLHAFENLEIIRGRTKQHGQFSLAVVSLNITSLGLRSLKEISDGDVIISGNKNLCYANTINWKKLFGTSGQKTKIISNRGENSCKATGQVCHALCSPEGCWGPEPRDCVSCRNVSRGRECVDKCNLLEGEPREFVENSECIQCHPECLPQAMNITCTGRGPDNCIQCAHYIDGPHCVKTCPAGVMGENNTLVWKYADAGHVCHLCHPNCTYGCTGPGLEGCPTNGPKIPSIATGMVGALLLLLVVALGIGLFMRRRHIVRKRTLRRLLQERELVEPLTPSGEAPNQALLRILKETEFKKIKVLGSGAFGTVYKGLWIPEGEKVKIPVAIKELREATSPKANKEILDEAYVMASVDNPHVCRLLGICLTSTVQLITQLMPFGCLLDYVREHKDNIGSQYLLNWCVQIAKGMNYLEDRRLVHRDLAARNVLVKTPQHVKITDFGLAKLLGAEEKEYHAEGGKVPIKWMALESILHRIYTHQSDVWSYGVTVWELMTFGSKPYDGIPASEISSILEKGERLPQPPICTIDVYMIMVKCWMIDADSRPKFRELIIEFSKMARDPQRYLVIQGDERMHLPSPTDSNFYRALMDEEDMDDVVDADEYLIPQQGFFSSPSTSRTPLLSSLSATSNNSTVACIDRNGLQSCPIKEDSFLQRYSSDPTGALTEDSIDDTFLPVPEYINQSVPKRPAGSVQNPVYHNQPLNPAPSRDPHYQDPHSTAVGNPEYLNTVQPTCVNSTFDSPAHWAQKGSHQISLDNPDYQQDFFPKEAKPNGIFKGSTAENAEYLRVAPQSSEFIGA

## Cc1cccc2nc(Cn3cnc4ccccc43)cc(=O)n12
[1]
  Activity: inactive
[2]
  Activity: inactive
[3]
  Activity: inactive
[4]
  Activity: inactive
[5]
  Activity: inactive
[6]
  inhibition: inactive
[7]
  inhibition: inactive
[8]
  inhibition: inactive
[9]
  inhibition: inactive
[10]
  inhibition: inactive
[11]
  inhibition: inactive
[12]
  inhibition: inactive
[13]
  inhibition: inactive
[14]
  inhibition: inactive
[15]
  inhibition: inactive
[16]
  inhibition: inactive
[17]
  inhibition: inactive
[18]
  inhibition: inactive
[19]
  inhibition: inactive
[20]
  solubility kinetic: 178 µM (≈ 51.7 µg/mL)
[21]
  Papp A→B: 20.5 ×10⁻⁶ cm/s
[22]
  microsomal CLint: < 8 µL/min/mg
[23]
  max activation: 198%
[24]
  inhibition at 10 µM: 2.83%
[25]
  Activity: 109%
[26]
  Activity: inactive
[27]
  inhibition: inactive
[28]
  Activity: inactive
